Results from different studies.
Lines come from different studies, so protocols differ.
SETD7: Histone-lysine N-methyltransferase SETD7 (SETD7, Homo sapiens, UniProt Q8WTS6)
SLC10A2: Ileal sodium/bile acid cotransporter (SLC10A2, Homo sapiens, UniProt Q12908)

| target | observed | action | technique | tested at | time | inhibition | SMILES |
| --- | --- | --- | --- | --- | --- | --- | --- |
| SETD7 | cell-free assay | – | – | 10 µM | – | 7% | CSCCC(NC=O)C(=O)NC(C)C(=O)O (stereo not drawn) |
| SLC10A2 | transporter uptake | inhibitor | radiometric | 1 mM | – | 59.9% | C=C[C@H]1C[N@@]2CC[C@H]1C[C@H]2[C@H](O)c1ccnc2ccc(OC)cc12 |
| Histone-lysine N-methyltransferase SETD2 (SETD2, Homo sapiens, UniProt Q9BYW2) | enzyme activity | inhibitor | – | 1 µM | – | 20% | CCN(c1cc(C#CCN2CCOCC2)cc(C(=O)NCc2c(C)cc(C)[nH]c2=O)c1C)[C@H]1CC[C@H](N(C)CCOC)CC1 |
| SLC10A2 | transporter uptake | inhibitor | radiometric | 1 mM | – | < 10% | O=C(O)c1cc(=O)c2c(OCC(O)COc3cccc4oc(C(=O)O)cc(=O)c34)cccc2o1 |
| SETD7 | cell-free assay | – | – | 10 µM | – | 16% | O=c1c(O)cccc2c([C@H]3Oc4cc(O)cc(O)c4C[C@H]3O)cc(O)c(O)c12 |
| Serine/threonine-protein kinase 35 (STK35, Homo sapiens, UniProt Q8TDR2) | enzyme activity | inhibitor | – | 1 µM | – | 1% | CN1CC(Oc2cnc(C#N)cc2-c2ccn3nc(NC(=O)C4CC4)cc3c2)C1 |
| SETD7 | cell-free assay | – | – | 10 µM | – | 27% | O=c1c(O)cccc2cc(O)c(O)c(O)c12 |
| SLC10A2 | transporter uptake | inhibitor | radiometric | 1 mM | – | 30.2% | CNC(=C[N+](=O)[O-])NCCSCc1ccc(CN(C)C)o1 |
| Melanocortin receptor 5 (MC5R, Homo sapiens, UniProt P33032) | ligand displacement | – | radioligand | 10 µM | 40 min | 0% | CC(=O)N[C@H]1CSSC[C@@H](C(=O)N[C@H](Cc2c[nH]c3ccccc23)C(N)=O)NC(=O)[C@@H](Cc2ccccc2)NC(=O)[C@H](CCCNC(=N)N)NC1=O |
